6 molecules from PubChem BioAssay AID493096 (Broad Institute, 2011) can be followed below.

Experiment [1] has as its system Vibrio harveyi BB721 quorum sensing luminescence, 9 h. As to the kind of experiment: Vibrio harveyi quorum sensing luminescence inhibitors, dose response, counter-screen for LuxS inhibitor project, strain BB721, dry powder, set 2 (AID 493096). In a few lines:
(§1)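 Assay system: V. harveyi BB721 quorum-sensing-on strain / Quantity: culture at initial OD600 0.0005 / Buffer or medium: AB medium / Incubation: compound exposure of 9 h at 30 °C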

Assay in experiment [2]: as above
The note with it: Vibrio harveyi BB721 quorum sensing luminescence, 9 h; at 16 µM (top of the series). The method in brief: as §1

Where “and” joins values, the source holds several entries; their conditions need not be identical. Equal values may be shown once. Calls of active or inactive are those of the source.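 Rule for the calls: active = signal drops and an active concentration is fitted at or below ten times the top valid dose of that sample; inconclusive = flat fit between -70 and -30%, or poor fit quality; inactive = the rest.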

On to `COc1cc(NC(=O)CN2C(=O)NC(c3ccccc3)(c3ccccc3)C2=O)cc(OC)c1`, for which the AC50 in experiment [1] was 0.769 µM and 1.14 µM.

Take `CCc1ccc(C(=O)Nc2ccc(Br)cn2)cc1`: the activity change, negative = inhibition in experiment [2] was -2.33% (inactive). As for `Cc1cccc(NS(=O)(=O)c2ccc(Oc3ccccc3)cc2)n1`, the concentration at half-maximal activity (AC50) in experiment [1] is 11.1 µM and 15.4 µM. Consider `O=C1C=C/C(=C/Br)O1`, for which the AC50 in experiment [1] is 6.86 µM. `CCc1ccc(S(=O)(=O)Nc2ccc(Br)cn2)cc1`: the AC50 in experiment [1] was 14.8 µM. For `Cc1cccc(NC(=O)c2ccc(Oc3ccccc3)cc2)n1`, the AC50 in experiment [1] was 14.9 µM.
